Data set [1] concerns Leishmania donovani. Kind of data set: Antileishmanial activity against Leishmania donovani by DNA fluorescence assay. Type of data set: functional, organism-based.
Data set [2] deals with Vero. The experiment in a line: Cytotoxicity against african green monkey Vero cells by MTT assay. Type of data set: cell-based. Particulars: Chlorocebus sabaeus. The gist of the method:
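Green monkey Vero kidney cells; cell proliferation read by MTT.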
In general terms: Tetrazolium dyes change colour on reduction, which living cells bring about.

The nature of data set [3]: Selectivity index, ratio of IC50 for african green monkey Vero cells to IC50 for Leishmania donovani. Type of data set: toxicity, cell-based. Particulars: read-out: Ratio IC50.
The subject of data set [4] is Leishmania donovani. Kind of data set: Antileishmanial activity against Leishmania donovani at 10 ug/mL by DNA fluorescence assay. Type of data set: functional, organism-based. The gist of the method:
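Leishmania donovani; parasite growth read by parasite DNA fluorescence, with amphotericin B as positive control.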

The subject of data set [5] is Trypanosoma cruzi. The experiment in a line: Antitrypanosomal activity against Trypanosoma cruzi Tulahuen infected in mouse 3T3 cells assessed as beta-galactosidase activity at 13.5 uM after 7 days by chagas bioassay. Type of data set: functional, organism-based. The following applies: NIH3T3.
Data set [6] deals with Plasmodium falciparum. Kind of data set: Antimalarial activity against chloroquine-resistant Plasmodium falciparum W2 at 13.5 uM after 48 hrs by fluorometric method. Type of data set: functional, organism-based.
The subject of data set [7] is Trypanosoma cruzi. The experiment in a line: Antitrypanosomal activity against Trypanosoma cruzi Tulahuen infected in mouse 3T3 cells assessed as beta-galactosidase activity after 7 days by chagas bioassay. The following applies: NIH3T3, 168 h.
Data set [8] concerns Leishmania donovani. Kind of data set: Antileishmanial activity against Leishmania donovani at 13.4 uM by DNA fluorescence assay. Type of data set: functional, organism-based.

≈ marks a conversion by molar mass, not a printed value. Calls of active or inactive are those of the source. The calls are words filed in the database; no cut-off is given here. Non-standard residues stand in square brackets, D forms with d. Residues, ends and D or L forms follow the SMILES beside them. *: point of attachment. Octanoyl(2R-Me,7,8-dehydro) = C=CCCCC[C@@H](C)C(=O)*; Oct7ynoyl(2R-Me) = C#CCCCC[C@@H](C)C(=O)*; NMeY = CN[C@@H](Cc1ccc(O)cc1)C(=O)O; NMeF = CN[C@@H](Cc1ccccc1)C(=O)O; X1 = CC(=O)CCCC[C@@H](C)C(=O)*; Oct(7)enoyl = C=CCCCCCC(=O)*; Oct(7)ynoyl = C#CCCCCCC(=O)*; NMeV = CN[C@H](C(=O)O)C(C)C; X5 = C#CCCCCC(C)CC(C)C(=O)*; Hept6ynoyl = C#CCCCCC(=O)*; X3 = CCCCCC[C@@H](C)C(=O)*; X6 = C#CCCCC[C@H](C)C(=O)*; NMeA = CN[C@@H](C)C(=O)O; X4 = C=CCCCCC(=O)*; X2 = C=CCCCC(=O)* Bounds are passed on as bounds.

By IC50 is commonly meant the point on the concentration scale where inhibition reaches its midpoint. Regarding `C#CCCCCC(=O)N(C)[C@H](C(=O)N(C)[C@H](C(=O)N(C)[C@H](C(=O)N(C)[C@@H](C)C(=O)N(C)[C@@H](Cc1ccccc1)C(=O)N(C)C)C(C)C)C(C)C)C(C)C` (Hept6ynoyl-[NMeV][NMeV][NMeV][NMeA][NMeF]-NMe2), the IC50 stood at 3.1 µM in data set [1] and 156 µM in data set [2]. Further, the selectivity ratio in data set [3] stood at 50.2.

For the compound `C#CCCCCC(=O)N(C)[C@H](C(=O)N(C)[C@H](C(=O)N(C)[C@H](C(=O)N(C)[C@@H](C)C(=O)N(C)[C@@H](Cc1ccccc1)C(=O)O)C(C)C)C(C)C)C(C)C` (Hept6ynoyl-[NMeV][NMeV][NMeV][NMeA][NMeF]-OH), the IC50 turned out to be 5.6 µM in data set [1] and 281 µM in data set [2]. For the same compound, the selectivity ratio in data set [3] came out at 50.2.

`C#CCCCCC(=O)N(C)[C@H](C(=O)N(C)[C@H](C(=O)N(C)[C@H](C(=O)N(C)[C@@H](C)C(=O)N(C)[C@@H](Cc1ccccc1)C(=O)OC)C(C)C)C(C)C)C(C)C` (Hept6ynoyl-[NMeV][NMeV][NMeV][NMeA][NMeF]-OMe): the IC50 in data set [1] is more than 14 µM; in data set [2], 41.4 µM.

`C=CCCCC(=O)N(C)[C@H](C(=O)N(C)[C@H](C(=O)N(C)[C@H](C(=O)N(C)[C@@H](C)C(=O)N(C)[C@@H](Cc1ccccc1)C(=O)N(C)C)C(C)C)C(C)C)C(C)C` (X2-[NMeV][NMeV][NMeV][NMeA][NMeF]-NMe2): the IC50 came to 6.7 µM in data set [1] and 93.1 µM in data set [2]. Besides, the selectivity ratio in data set [3] was 13.9.

`C=CCCCCC(=O)N(C)[C@H](C(=O)N(C)[C@H](C(=O)N(C)[C@H](C(=O)N(C)[C@@H](C)C(=O)N(C)[C@@H](Cc1ccccc1)C(=O)N(C)C)C(C)C)C(C)C)C(C)C` (X4-[NMeV][NMeV][NMeV][NMeA][NMeF]-NMe2): the values for the IC50 in data set [1] and in data set [2] were 2.7 µM and 13.8 µM, respectively. Moreover, the selectivity ratio in data set [3] worked out at 8.8.

As for `C=CCCCCC(=O)N(C)[C@H](C(=O)N(C)[C@H](C(=O)N(C)[C@H](C(=O)N(C)[C@@H](C)C(=O)N(C)[C@@H](Cc1ccccc1)C(=O)O)C(C)C)C(C)C)C(C)C` (X4-[NMeV][NMeV][NMeV][NMeA][NMeF]-OH), the half-inhibitory concentration (IC50) in data set [1] is more than 14 µM; in data set [2], more than 70 µM.

Turning to `C=CCCCCC(=O)N(C)[C@H](C(=O)N(C)[C@H](C(=O)N(C)[C@H](C(=O)N(C)[C@@H](C)C(=O)N(C)[C@@H](Cc1ccccc1)C(=O)OC)C(C)C)C(C)C)C(C)C` (X4-[NMeV][NMeV][NMeV][NMeA][NMeF]-OMe), the half-maximal inhibitory concentration (IC50) in data set [1] is more than 14 µM; in data set [2], 24.7 µM.

For the compound `C#CCCCCC(C)CC(C)C(=O)N(C)[C@@H](Cc1ccccc1)C(=O)N[C@@H](C)C(=O)N(C)[C@@H](C)C(=O)N(C)[C@@H](Cc1ccc(OC)cc1)C(N)=O` (stereo not given in full) (X5-[NMeF]A[NMeA][NMeY](Me)-NH2), in data set [4], the result was inactive.

Turning to `C#CCCCC[C@H](C)C(=O)N(C)[C@@H](Cc1ccccc1)C(=O)N[C@@H](C)C(=O)N(C)[C@@H](C)C(=O)N(C)[C@@H](Cc1ccc(OC)cc1)C(N)=O` (X6-[NMeF]A[NMeA][NMeY](Me)-NH2), the outcome in data set [4] was inactive.

As for `C#CCCCC[C@H](C)C(=O)N(C)[C@H](C(=O)N(C)[C@H](C(=O)N(C)[C@H](C(=O)N(C)[C@@H](Cc1ccccc1)C(N)=O)C(C)C)C(C)C)C(C)C` (X6-[NMeV][NMeV][NMeV][NMeF]-NH2), the outcome in data set [4] was inactive.

As to `C#CCCCC[C@H](C)C(=O)N(C)[C@H](C(=O)N(C)[C@H](C(=O)N(C)[C@H](C(=O)N(C)[C@H](C(N)=O)C(C)C)C(C)C)C(C)C)C(C)C` (X6-[NMeV][NMeV][NMeV][NMeV]-NH2), in data set [4], the outcome was inactive.

Turning to `C=CCCCCCC(=O)N(C)[C@H](C(=O)N(C)[C@H](C(=O)N(C)[C@H](C(=O)N(C)[C@@H](C)C(=O)N(C)[C@@H](Cc1ccccc1)C(=O)O)C(C)C)C(C)C)C(C)C` ({Oct(7)enoyl}-[NMeV][NMeV][NMeV][NMeA][NMeF]-OH), the IC50 in data set [1] was determined as 4.1 µM; in data set [2], 192 µM. In data set [3], the selectivity ratio was found to be 46.9.

`C=CCCCCCC(=O)N(C)[C@H](C(=O)N(C)[C@H](C(=O)N(C)[C@H](C(=O)N(C)[C@@H](C)C(=O)N(C)[C@@H](Cc1ccccc1)C(=O)OC)C(C)C)C(C)C)C(C)C` ({Oct(7)enoyl}-[NMeV][NMeV][NMeV][NMeA][NMeF]-OMe): the IC50 is more than 14 µM in data set [1] and 18.8 µM in data set [2].

Regarding `C#CCCCCCC(=O)N(C)[C@H](C(=O)N(C)[C@H](C(=O)N(C)[C@H](C(=O)N(C)[C@@H](C)C(=O)N(C)[C@@H](Cc1ccccc1)C(=O)N(C)C)C(C)C)C(C)C)C(C)C` ({Oct(7)ynoyl}-[NMeV][NMeV][NMeV][NMeA][NMeF]-NMe2), the IC50 in data set [1] was 5.9 µM; in data set [2], 159 µM. Further, in data set [3], the selectivity ratio was 27.

As for `C#CCCCCCC(=O)N(C)[C@H](C(=O)N(C)[C@H](C(=O)N(C)[C@H](C(=O)N(C)[C@@H](C)C(=O)N(C)[C@@H](Cc1ccccc1)C(=O)O)C(C)C)C(C)C)C(C)C` ({Oct(7)ynoyl}-[NMeV][NMeV][NMeV][NMeA][NMeF]-OH), the IC50 was more than 14 µM in data set [1] and more than 68.9 µM in data set [2].

For `C#CCCCCCC(=O)N(C)[C@H](C(=O)N(C)[C@H](C(=O)N(C)[C@H](C(=O)N(C)[C@@H](C)C(=O)N(C)[C@@H](Cc1ccccc1)C(=O)OC)C(C)C)C(C)C)C(C)C` ({Oct(7)ynoyl}-[NMeV][NMeV][NMeV][NMeA][NMeF]-OMe), the IC50 in data set [1] is more than 14 µM; in data set [2] it was 27 µM.

`CC(=O)CCCC[C@@H](C)C(=O)N(C)[C@H](C(=O)N(C)[C@H](C(=O)N[C@H](C(=O)N(C)[C@@H](C)C(=O)N(C)[C@@H](Cc1ccccc1)C(N)=O)C(C)C)C(C)C)C(C)C` [ALMIRAMIDE A] (X1-[NMeV][NMeV]V[NMeA][NMeF]-NH2): the 50% inhibitory concentration (IC50) in data set [1] was more than 13.5 µM; in data set [2], 113 µM. Also, the result in data set [5] and in data set [6] was inactive.

Take `C#CCCCC[C@@H](C)C(=O)N(C)[C@H](C(=O)N(C)[C@H](C(=O)N[C@H](C(=O)N(C)[C@@H](C)C(=O)N(C)[C@@H](Cc1ccccc1)C(N)=O)C(C)C)C(C)C)C(C)C` [ALMIRAMIDE B] ({Oct7ynoyl(2R-Me)}-[NMeV][NMeV]V[NMeA][NMeF]-NH2): the IC50 in data set [1] is 2.4 µM; in data set [2] it was 52.3 µM. In addition, the result in data set [5] and in data set [6] was inactive. Moreover, in data set [3], the selectivity ratio turned out to be 21.8.

With `C=CCCCC[C@@H](C)C(=O)N(C)[C@H](C(=O)N(C)[C@H](C(=O)N[C@H](C(=O)N(C)[C@@H](C)C(=O)N(C)[C@@H](Cc1ccccc1)C(N)=O)C(C)C)C(C)C)C(C)C` [ALMIRAMIDE C] ({Octanoyl(2R-Me,7,8-dehydro)}-[NMeV][NMeV]V[NMeA][NMeF]-NH2), the IC50 in data set [1] was determined as 1.9 µM; in data set [2] it was 33.1 µM. Besides, the outcome in data set [5] and in data set [6] was inactive. In addition, the selectivity ratio in data set [3] was 17.4.

`C[C@@H]1[C@H](O)[C@@H](C)/C=C/C=C/C=C/C=C/C=C/C=C/C=C/[C@H](O[C@@H]2O[C@H](C)[C@@H](O)[C@H](N)[C@@H]2O)C[C@@H]2O[C@](O)(C[C@@H](O)C[C@@H](O)[C@H](O)CC[C@@H](O)C[C@@H](O)CC(=O)O[C@H]1C)C[C@H](O)[C@H]2C(=O)O` [AMPHOTERICIN B] returned an IC50 in data set [1] of 0.08 µg/mL.

As to `CCCCCCCCCCCCCCCCOP(=O)([O-])OCC[N+](C)(C)C` [MILTEFOSINE], in data set [1], it took 0.5 µM to reach half-maximal inhibition (IC50).

For the compound `C#CCCCC[C@@H](C)C(=O)N(C)[C@H](C(=O)N(C)[C@H](C(=O)N(C)[C@H](C(=O)N(C)[C@@H](C)C(=O)N(C)[C@@H](Cc1ccccc1)C(N)=O)C(C)C)C(C)C)C(C)C` [MONOMETHYLALMIRAMIDE B] ({Oct7ynoyl(2R-Me)}-[NMeV][NMeV][NMeV][NMeA][NMeF]-NH2), the IC50 in data set [1] is 1.6 µM.

Take `CC1CS(=O)(=O)CCN1/N=C/c1ccc([N+](=O)[O-])o1` (stereo not given) [NIFURTIMOX]: in data set [7], the IC50 was 3 µg/mL (≈ 10.4 µM).

Take `C#CCCCC[C@@H](C)C(=O)N(C)[C@H](C(=O)N(C)[C@H](C(=O)N(C)[C@H](C(=O)N(C)[C@@H](C)C(=O)N(C)[C@@H](Cc1ccccc1)C(=O)N(C)C)C(C)C)C(C)C)C(C)C` [PERMETHYLALMIRAMIDE B] ({Oct7ynoyl(2R-Me)}-[NMeV][NMeV][NMeV][NMeA][NMeF]-NMe2): the 50% inhibitory concentration (IC50) in data set [1] was 2.3 µM.

For `CCCCCC[C@@H](C)C(=O)N(C)[C@H](C(=O)N(C)[C@H](C(=O)N[C@H](C(=O)N(C)[C@@H](C)C(=O)N(C)[C@@H](Cc1ccccc1)C(N)=O)C(C)C)C(C)C)C(C)C` [TETRAHYDROALMIRAMIDE B] (X3-[NMeV][NMeV]V[NMeA][NMeF]-NH2), in data set [1], the half-maximal inhibitory concentration (IC50) was more than 13.7 µM. The outcome in data set [8] was inactive.

The values are drawn from ChEMBL document CHEMBL1157819, “Almiramides A-C: discovery and development of a new class of leishmaniasis lead compounds” (J Med Chem, 2010).
